Experimental data taken from ChEMBL document CHEMBL3596157, “Heteroaromatic analogs of the resveratrol analog DMU-212 as potent anti-cancer agents” (2015).

Tests used:
Type in all cases: functional
[1] = test system: CCRF-CEM; experiment: Growth inhibition of human CCRF-CEM cells after 48 hrs by SRB assay
Outline: (§1)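 NCI-60 panel screen. Cells exposed for 48 h to five concentrations (10−4, 10−5, 10−6, 10−7 and 10−8 M). Sulforhodamine B optical density is read just before compound addition (time zero) and after 48 h, for both treated and vehicle-control wells. Percent growth is calculated against control. GI50 is the concentration giving a 50% reduction in net cell growth relative to cell numbers on day 0.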

[2] = test system: HL-60(TB); experiment: Growth inhibition of human HL-60(TB) cells after 48 hrs by SRB assay; conditions: HL-60, 48 h
Outline: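 NCI-60 panel screen: cells were exposed to test agent at five concentrations (10−4, 10−5, 10−6, 10−7 and 10−8 M) for 48 h. Sulforhodamine B optical density was read at time zero and after exposure to compound or vehicle control, and growth percentage versus control was calculated. GI50 was taken as the concentration giving a 50% reduction in net cell growth relative to day 0 cell numbers.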

[3] = test system: K562; experiment: Growth inhibition of human K562 cells after 48 hrs by SRB assay; conditions: K562, 48 h; outline: as §1
[4] = Growth inhibition of human MOLT4 cells after 48 hrs by SRB assay; conditions: MOLT-4, 48 h; outline: as §1
[5] = Growth inhibition of human RPMI8226 cells after 48 hrs by SRB assay; conditions: RPMI-8226, 48 h; outline: as §1
[6] = test system: SR; experiment: Growth inhibition of human SR cells after 48 hrs by SRB assay
Outline: (§2)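 NCI-60 panel cells; preliminary single-dose screen at 10−5 M, then five-dose testing at 10−4 to 10−8 M (tenfold steps) with 48 h exposure. SRB-stained optical density read before compound addition (time zero), after 48 h with compound, and with vehicle control. Percent growth is calculated against control. GI50 is the concentration giving 50% reduction in net growth relative to day-0 cell number.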

[7] = test system: A549; experiment: Growth inhibition of human A549/ATCC cells after 48 hrs by SRB assay; conditions: A549, 48 h; outline: as §1
[8] = test system: HOP-62; experiment: Growth inhibition of human HOP62 cells after 48 hrs by SRB assay; conditions: HOP-62, 48 h; outline: as §1
[9] = Growth inhibition of human HOP92 cells after 48 hrs by SRB assay; conditions: HOP-92, 48 h; outline: as §1
[10] = test system: NCI-H226; experiment: Growth inhibition of human NCI-H226 cells after 48 hrs by SRB assay; conditions: NCI-H226, 48 h; outline: as §1
[11] = test system: NCI-H23; experiment: Growth inhibition of human NCI-H23 cells after 48 hrs by SRB assay; conditions: NCI-H23, 48 h; outline: as §1
[12] = test system: NCI-H460; experiment: Growth inhibition of human NCI-H460 cells after 48 hrs by SRB assay; conditions: NCI-H460, 48 h; outline: as §1
[13] = test system: NCI-H522; experiment: Growth inhibition of human NCI-H522 cells after 48 hrs by SRB assay; conditions: NCI-H522, 48 h; outline: as §1
[14] = Growth inhibition of human COLO205 cells after 48 hrs by SRB assay; conditions: COLO 205, 48 h; outline: as §1
[15] = Growth inhibition of human HCC2998 cells after 48 hrs by SRB assay; conditions: HCC 2998, 48 h; outline: as §1
[16] = test system: HCT-116; experiment: Growth inhibition of human HCT116 cells after 48 hrs by SRB assay; conditions: HCT-116, 48 h; outline: as §1
[17] = test system: HCT-15; experiment: Growth inhibition of human HCT15 cells after 48 hrs by SRB assay; conditions: HCT-15, 48 h; outline: as §1
[18] = test system: HT-29; experiment: Growth inhibition of human HT-29 cells after 48 hrs by SRB assay; conditions: HT-29, 48 h; outline: as §1
[19] = test system: KM12; experiment: Growth inhibition of human KM12 cells after 48 hrs by SRB assay; conditions: KM12, 48 h; outline: as §1
[20] = test system: SW-620; experiment: Growth inhibition of human SW620 cells after 48 hrs by SRB assay; conditions: SW-620, 48 h; outline: as §2
[21] = test system: SF-268; experiment: Growth inhibition of human SF268 cells after 48 hrs by SRB assay; conditions: SF-268, 48 h; outline: as §1
[22] = Growth inhibition of human SF295 cells after 48 hrs by SRB assay; conditions: SF-295, 48 h; outline: as §1
[23] = Growth inhibition of human SF539 cells after 48 hrs by SRB assay; conditions: SF-539, 48 h; outline: as §1
[24] = test system: SNB-19; experiment: Growth inhibition of human SNB19 cells after 48 hrs by SRB assay; conditions: SNB-19, 48 h; outline: as §1
[25] = test system: SNB-75; experiment: Growth inhibition of human SNB75 cells after 48 hrs by SRB assay; conditions: SNB-75, 48 h; outline: as §2
[26] = test system: U-251; experiment: Growth inhibition of human U251 cells after 48 hrs by SRB assay; conditions: U-251, 48 h; outline: as §2
[27] = Growth inhibition of human LOXIMVI cells after 48 hrs by SRB assay; conditions: LOX IMVI; outline: as §1
[28] = test system: Malme-3M; experiment: Growth inhibition of human MALME-3M cells after 48 hrs by SRB assay; outline: as §1
[29] = test system: M14; experiment: Growth inhibition of human M14 cells after 48 hrs by SRB assay; conditions: M14, 48 h; outline: as §1
[30] = test system: MDA-MB-435; experiment: Growth inhibition of human MDA-MB-435 cells after 48 hrs by SRB assay; conditions: MDA-MB-435, 48 h; outline: as §1
[31] = test system: SK-MEL-2; experiment: Growth inhibition of human SK-MEL-2 cells after 48 hrs by SRB assay; conditions: SK-MEL-2, 48 h; outline: as §1
[32] = test system: SK-MEL-28; experiment: Growth inhibition of human SK-MEL-28 cells after 48 hrs by SRB assay; conditions: SK-MEL-28, 48 h; outline: as §1
[33] = test system: SK-MEL-5; experiment: Growth inhibition of human SK-MEL-5 cells after 48 hrs by SRB assay; conditions: SK-MEL-5, 48 h; outline: as §1
[34] = test system: UACC-62; experiment: Growth inhibition of human UACC62 cells after 48 hrs by SRB assay; conditions: UACC-62, 48 h; outline: as §2
[35] = test system: IGROV-1; experiment: Growth inhibition of human IGROV1 cells after 48 hrs by SRB assay; conditions: IGROV-1, 48 h; outline: as §1
[36] = test system: OVCAR-3; experiment: Growth inhibition of human OVCAR3 cells after 48 hrs by SRB assay; conditions: OVCAR-3, 48 h; outline: as §1
[37] = test system: OVCAR-4; experiment: Growth inhibition of human OVCAR4 cells after 48 hrs by SRB assay; conditions: OVCAR-4, 48 h; outline: as §1
[38] = test system: OVCAR-5; experiment: Growth inhibition of human OVCAR5 cells after 48 hrs by SRB assay; conditions: OVCAR-5, 48 h; outline: as §1
[39] = test system: OVCAR-8; experiment: Growth inhibition of human OVCAR8 cells after 48 hrs by SRB assay; conditions: OVCAR-8, 48 h; outline: as §1
[40] = Growth inhibition of human NCI-ADR-RES cells after 48 hrs by SRB assay; outline: as §1
[41] = test system: SK-OV-3; experiment: Growth inhibition of human SKOV3 cells after 48 hrs by SRB assay; conditions: SK-OV-3, 48 h; outline: as §1
[42] = test system: 786-0; experiment: Growth inhibition of human 786-0 cells after 48 hrs by SRB assay; conditions: 786-0, 48 h; outline: as §1
[43] = test system: A498; experiment: Growth inhibition of human A498 cells after 48 hrs by SRB assay; conditions: A498, 48 h; outline: as §1
[44] = test system: ACHN; experiment: Growth inhibition of human ACHN cells after 48 hrs by SRB assay; outline: as §1
[45] = test system: CAKI-1; experiment: Growth inhibition of human Caki1 cells after 48 hrs by SRB assay; conditions: CAKI-1, 48 h; outline: as §1
[46] = Growth inhibition of human RXF393 cells after 48 hrs by SRB assay; conditions: RXF 393, 48 h; outline: as §1
[47] = test system: SN12C; experiment: Growth inhibition of human SN12C cells after 48 hrs by SRB assay; outline: as §1
[48] = test system: TK-10; experiment: Growth inhibition of human TK10 cells after 48 hrs by SRB assay; conditions: TK-10, 48 h; outline: as §2
[49] = test system: UO-31; experiment: Growth inhibition of human UO31 cells after 48 hrs by SRB assay; conditions: UO-31, 48 h; outline: as §2
[50] = test system: PC-3; experiment: Growth inhibition of human PC3 cells after 48 hrs by SRB assay; conditions: PC-3, 48 h; outline: as §1
[51] = test system: DU-145; experiment: Growth inhibition of human DU145 cells after 48 hrs by SRB assay; conditions: DU-145, 48 h; outline: as §1
[52] = test system: MCF7; experiment: Growth inhibition of human MCF7 cells after 48 hrs by SRB assay; conditions: MCF7, 48 h; outline: as §1
[53] = test system: MDA-MB-231; experiment: Growth inhibition of human MDA-MB-231/ATCC cells after 48 hrs by SRB assay; conditions: MDA-MB-231, 48 h; outline: as §1
[54] = Growth inhibition of human Hs578T cells after 48 hrs by SRB assay; conditions: Hs-578T; outline: as §1
[55] = Growth inhibition of human BT549 cells after 48 hrs by SRB assay; conditions: BT-549, 48 h; outline: as §1
[56] = test system: MDA-MB-468; experiment: Growth inhibition of human MDA-MB-468 cells after 48 hrs by SRB assay; conditions: MDA-MB-468, 48 h; outline: as §1

## COc1cc(/C=C/c2cc3ccccc3[nH]2)cc(OC)c1OC
[1]
  GI50: 368 nM
[2]
  GI50: 347 nM
[3]
  GI50: 393 nM
[4]
  GI50: 854 nM
[5]
  GI50: 388 nM
[6]
  GI50: 241 nM
[7]
  GI50: 624 nM
[8]
  GI50: 933 nM
[9]
  GI50: 201 nM
[10]
  GI50: 559 nM
[11]
  GI50: 677 nM
[12]
  GI50: 374 nM
[13]
  GI50: 294 nM
[14]
  GI50: 343 nM
[15]
  GI50: 2250 nM
[16]
  GI50: 534 nM
[17]
  GI50: 469 nM
[18]
  GI50: 335 nM
[19]
  GI50: 436 nM
[20]
  GI50: 333 nM
[21]
  GI50: 708 nM
[22]
  GI50: 311 nM
[23]
  GI50: 231 nM
[24]
  GI50: 461 nM
[25]
  GI50: 329 nM
[26]
  GI50: 442 nM
[27]
  GI50: 664 nM
[28]
  GI50: 388 nM
[29]
  GI50: 332 nM
[30]
  GI50: 150 nM
[31]
  GI50: 426 nM
[32]
  GI50: 944 nM
[33]
  GI50: 305 nM
[34]
  GI50: 465 nM
[35]
  GI50: 504 nM
[36]
  GI50: 234 nM
[37]
  GI50: 691 nM
[38]
  GI50: 963 nM
[39]
  GI50: 587 nM
[40]
  GI50: 365 nM
[41]
  GI50: 676 nM
[42]
  GI50: 802 nM
[43]
  GI50: 281 nM
[44]
  GI50: 620 nM
[45]
  GI50: 382 nM
[46]
  GI50: 275 nM
[47]
  GI50: 1640 nM
[48]
  GI50: 21600 nM
[49]
  GI50: 172 nM
[50]
  GI50: 381 nM
[51]
  GI50: 384 nM
[52]
  GI50: 395 nM
[53]
  GI50: 1300 nM
[54]
  GI50: 257 nM
[55]
  GI50: 938 nM
[56]
  GI50: 285 nM
